Results from ChEMBL document CHEMBL4689842, “EUbOPEN Chemogenomics Library wave 1” (2021).
Values joined by “and” are separate entries in the source; they are usually repeats but may differ in a detail not shown here. Identical values can stand only once.

System: HEK-293T
Assay: Multiplex assay against HEK293T;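 for Population Tubulin-Different-Phenotype (%): share of the cells with healthy nuclei that show this phenotype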
Assay type: toxicity, cell-based
Conditions: human
Procedure, shortened: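 With compound added, live cells were imaged on a CQ1 microscope at 37°C and 5% CO2; staining with Hoechst33342, BioTracker Green Microtubule Cytoskeleton Dye, MitoTracker Red and Annexin V Alexa Fluor 680 had been done at seeding. The CellPathfinder machine-learning gating scheme split cells into Hoechst high-intensity objects or normal cells, normal cells into healthy, pyknosed or fragmented nuclei, and pyknosed cells into mitotic or apoptotic. The tubulin, mitochondrial-mass and membrane-permeability phenotypes are per cents of healthy-nucleus cells.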

[1] = 12 h, 1 µM, compound concentration 1 uM, replicate 1
[2] = 12 h, 1 µM, compound concentration 1 uM, replicate 2
[3] = 12 h, 10 µM, compound concentration 10 uM, replicate 1
[4] = 12 h, 10 µM, compound concentration 10 uM, replicate 2
[5] = 24 h, 1 µM, compound concentration 1 uM, replicate 1
[6] = 24 h, 1 µM, compound concentration 1 uM, replicate 2
[7] = 24 h, 10 µM, compound concentration 10 uM, replicate 1
[8] = 24 h, 10 µM, compound concentration 10 uM, replicate 2
[9] = 48 h, 1 µM, compound concentration 1 uM, replicate 1
[10] = 48 h, 1 µM, compound concentration 1 uM, replicate 2
[11] = 48 h, 10 µM, compound concentration 10 uM, replicate 1
[12] = 48 h, 10 µM, compound concentration 10 uM, replicate 2

## Cl.O=C(O)c1cc(-c2ccc(C3CCNCC3)cc2)c2ccc(-c3ccc(C(F)(F)F)cc3)cc2c1
[1]
  Population Apoptotic (%): 43%
  Population Fragmented Nuclei (%): 17%
  Population Healthy Nuclei (%): 21%
  Population Hoechst High Intensity Objects (%): 19%
  Population Membrane Permeable-Phenotype (%): 0%
  Population Mitochondria Different-Phenotype (%): 76%
  Population Mitotic Cells (%): 56%
  Population Normal (%): 80%
  Population Pyknosed Nuclei (%): 61%
  Population Tubulin-Different-Phenotype (%): 36%
  Total Cell Count: 147
[2]
  Population Apoptotic (%): 6%
  Population Fragmented Nuclei (%): 8%
  Population Healthy Nuclei (%): 38%
  Population Hoechst High Intensity Objects (%): 6%
  Population Membrane Permeable-Phenotype (%): 7%
  Population Mitochondria Different-Phenotype (%): 9%
  Population Mitotic Cells (%): 93%
  Population Normal (%): 93%
  Population Pyknosed Nuclei (%): 52%
  Population Tubulin-Different-Phenotype (%): 4%
  Total Cell Count: 178
[3]
  Population Apoptotic (%): 62%
  Population Fragmented Nuclei (%): 16%
  Population Healthy Nuclei (%): 20%
  Population Hoechst High Intensity Objects (%): 10%
  Population Membrane Permeable-Phenotype (%): 3%
  Population Mitochondria Different-Phenotype (%): 80%
  Population Mitotic Cells (%): 37%
  Population Normal (%): 89%
  Population Pyknosed Nuclei (%): 62%
  Population Tubulin-Different-Phenotype (%): 49%
  Total Cell Count: 305
[4]
  Population Apoptotic (%): 64%
  Population Fragmented Nuclei (%): 8%
  Population Healthy Nuclei (%): 16%
  Population Hoechst High Intensity Objects (%): 16%
  Population Membrane Permeable-Phenotype (%): 20%
  Population Mitochondria Different-Phenotype (%): 66%
  Population Mitotic Cells (%): 35%
  Population Normal (%): 83%
  Population Pyknosed Nuclei (%): 75%
  Population Tubulin-Different-Phenotype (%): 66%
  Total Cell Count: 111
[5]
  Population Apoptotic (%): 43%
  Population Fragmented Nuclei (%): 14%
  Population Healthy Nuclei (%): 33%
  Population Hoechst High Intensity Objects (%): 22%
  Population Membrane Permeable-Phenotype (%): 2%
  Population Mitochondria Different-Phenotype (%): 59%
  Population Mitotic Cells (%): 56%
  Population Normal (%): 77%
  Population Pyknosed Nuclei (%): 51%
  Population Tubulin-Different-Phenotype (%): 28%
  Total Cell Count: 160
[6]
  Population Apoptotic (%): 9%
  Population Fragmented Nuclei (%): 8%
  Population Healthy Nuclei (%): 72%
  Population Hoechst High Intensity Objects (%): 4%
  Population Membrane Permeable-Phenotype (%): 4%
  Population Mitochondria Different-Phenotype (%): 11%
  Population Mitotic Cells (%): 90%
  Population Normal (%): 95%
  Population Pyknosed Nuclei (%): 19%
  Population Tubulin-Different-Phenotype (%): 9%
  Total Cell Count: 236
[7]
  Population Apoptotic (%): 66%
  Population Fragmented Nuclei (%): 20%
  Population Healthy Nuclei (%): 18%
  Population Hoechst High Intensity Objects (%): 16%
  Population Membrane Permeable-Phenotype (%): 4%
  Population Mitochondria Different-Phenotype (%): 78%
  Population Mitotic Cells (%): 34%
  Population Normal (%): 83%
  Population Pyknosed Nuclei (%): 60%
  Population Tubulin-Different-Phenotype (%): 57%
  Total Cell Count: 297
[8]
  Population Apoptotic (%): 60%
  Population Fragmented Nuclei (%): 11%
  Population Healthy Nuclei (%): 16%
  Population Hoechst High Intensity Objects (%): 28%
  Population Membrane Permeable-Phenotype (%): 0%
  Population Mitochondria Different-Phenotype (%): 61%
  Population Mitotic Cells (%): 39%
  Population Normal (%): 71%
  Population Pyknosed Nuclei (%): 72%
  Population Tubulin-Different-Phenotype (%): 76%
  Total Cell Count: 112
[9]
  Population Apoptotic (%): 38%
  Population Fragmented Nuclei (%): 25%
  Population Healthy Nuclei (%): 27%
  Population Hoechst High Intensity Objects (%): 21%
  Population Membrane Permeable-Phenotype (%): 2%
  Population Mitochondria Different-Phenotype (%): 25%
  Population Mitotic Cells (%): 61%
  Population Normal (%): 78%
  Population Pyknosed Nuclei (%): 47%
  Population Tubulin-Different-Phenotype (%): 19%
  Total Cell Count: 166
[10]
  Population Apoptotic (%): 8%
  Population Fragmented Nuclei (%): 4%
  Population Healthy Nuclei (%): 82%
  Population Hoechst High Intensity Objects (%): 2%
  Population Membrane Permeable-Phenotype (%): 4%
  Population Mitochondria Different-Phenotype (%): 1%
  Population Mitotic Cells (%): 92%
  Population Normal (%): 97%
  Population Pyknosed Nuclei (%): 13%
  Population Tubulin-Different-Phenotype (%): 9%
  Total Cell Count: 390
[11]
  Population Apoptotic (%): 60%
  Population Fragmented Nuclei (%): 34%
  Population Healthy Nuclei (%): 7%
  Population Hoechst High Intensity Objects (%): 21%
  Population Membrane Permeable-Phenotype (%): 0%
  Population Mitochondria Different-Phenotype (%): 89%
  Population Mitotic Cells (%): 39%
  Population Normal (%): 78%
  Population Pyknosed Nuclei (%): 58%
  Population Tubulin-Different-Phenotype (%): 78%
  Total Cell Count: 314
[12]
  Population Apoptotic (%): 40%
  Population Fragmented Nuclei (%): 13%
  Population Healthy Nuclei (%): 23%
  Population Hoechst High Intensity Objects (%): 27%
  Population Membrane Permeable-Phenotype (%): 20%
  Population Mitochondria Different-Phenotype (%): 30%
  Population Mitotic Cells (%): 59%
  Population Normal (%): 72%
  Population Pyknosed Nuclei (%): 62%
  Population Tubulin-Different-Phenotype (%): 95%
  Total Cell Count: 119

## CNCc1ccccc1-c1csc([C@@H](C)Nc2nc(C)nc3cc(OC)c(OC)cc23)c1 [BAY-293]
[3]
  Population Apoptotic (%): 19% and 47%
  Population Fragmented Nuclei (%): 20% and 21%
  Population Healthy Nuclei (%): 45% and 17%
  Population Hoechst High Intensity Objects (%): 16% and 22%
  Population Membrane Permeable-Phenotype (%): 29% and 15%
  Population Mitochondria Different-Phenotype (%): 18% and 54%
  Population Mitotic Cells (%): 80% and 52%
  Population Normal (%): 83% and 77%
  Population Pyknosed Nuclei (%): 34% and 61%
  Population Tubulin-Different-Phenotype (%): 80% and 65%
  Total Cell Count: 581 and 619
[4]
  Population Fragmented Nuclei (%): 5% and 2%
  Population Healthy Nuclei (%): 80% and 57%
  Population Hoechst High Intensity Objects (%): 3% and 9%
  Population Membrane Permeable-Phenotype (%): 7%
  Population Mitotic Cells (%): 91% and 65%
  Population Normal (%): 96% and 90%
  Population Pyknosed Nuclei (%): 14% and 40%
  Population Tubulin-Different-Phenotype (%): 95% and 92%
  Total Cell Count: 1447 and 918
[7]
  Population Apoptotic (%): 55% and 23%
  Population Fragmented Nuclei (%): 28% and 17%
  Population Hoechst High Intensity Objects (%): 25% and 13%
  Population Membrane Permeable-Phenotype (%): 17% and 36%
  Population Mitochondria Different-Phenotype (%): 45% and 16%
  Population Mitotic Cells (%): 44% and 76%
  Population Normal (%): 74% and 86%
  Population Tubulin-Different-Phenotype (%): 59% and 89%
  Total Cell Count: 668 and 627
[8]
  Population Fragmented Nuclei (%): 5% and 15%
  Population Healthy Nuclei (%): 46% and 79%
  Population Mitotic Cells (%): 53% and 94%
  Population Normal (%): 89% and 96%
  Population Tubulin-Different-Phenotype (%): 73% and 82%
  Total Cell Count: 918 and 2344

## CNC(=O)c1ccc(Nc2ncc(C(F)(F)F)c(NCc3nccnc3N(C)S(C)(=O)=O)n2)cc1 [DEFACTINIB]
[1]
  Population Apoptotic (%): 27%
  Population Fragmented Nuclei (%): 14% and 16%
  Population Healthy Nuclei (%): 72% and 59%
  Population Hoechst High Intensity Objects (%): 11% and 18%
  Population Membrane Permeable-Phenotype (%): 4% and 6%
  Population Mitochondria Different-Phenotype (%): 6% and 8%
  Population Mitotic Cells (%): 72% and 74%
  Population Normal (%): 88% and 81%
  Population Pyknosed Nuclei (%): 13% and 24%
  Total Cell Count: 689 and 588
[2]
  Population Apoptotic (%): 25% and 12%
  Population Fragmented Nuclei (%): 9% and 3%
  Population Healthy Nuclei (%): 84% and 92%
  Population Hoechst High Intensity Objects (%): 3%
  Population Membrane Permeable-Phenotype (%): 2% and 3%
  Population Mitochondria Different-Phenotype (%): 10% and 19%
  Population Mitotic Cells (%): 75% and 87%
  Population Normal (%): 96%
  Population Pyknosed Nuclei (%): 6% and 3%
  Total Cell Count: 1140 and 1057
[3]
  Population Apoptotic (%): 27%
  Population Fragmented Nuclei (%): 17% and 16%
  Population Healthy Nuclei (%): 62% and 66%
  Population Hoechst High Intensity Objects (%): 11% and 13%
  Population Membrane Permeable-Phenotype (%): 7% and 4%
  Population Mitochondria Different-Phenotype (%): 12% and 5%
  Population Mitotic Cells (%): 72%
  Population Normal (%): 88% and 86%
  Population Pyknosed Nuclei (%): 20% and 17%
  Total Cell Count: 704 and 581
[4]
  Population Fragmented Nuclei (%): 3% and 7%
  Population Healthy Nuclei (%): 90% and 87%
  Population Hoechst High Intensity Objects (%): 5% and 2%
  Population Membrane Permeable-Phenotype (%): 6% and 1%
  Population Mitochondria Different-Phenotype (%): 21% and 10%
  Population Mitotic Cells (%): 78% and 96%
  Population Normal (%): 94% and 97%
  Population Pyknosed Nuclei (%): 6% and 4%
  Total Cell Count: 770 and 1490
[5]
  Population Apoptotic (%): 23% and 19%
  Population Fragmented Nuclei (%): 15% and 17%
  Population Healthy Nuclei (%): 77% and 62%
  Population Hoechst High Intensity Objects (%): 6% and 14%
  Population Membrane Permeable-Phenotype (%): 6%
  Population Mitochondria Different-Phenotype (%): 4% and 12%
  Population Mitotic Cells (%): 76% and 80%
  Population Normal (%): 93% and 85%
  Population Pyknosed Nuclei (%): 7% and 19%
  Population Tubulin-Different-Phenotype (%): 10% and 26%
  Total Cell Count: 751 and 618
[6]
  Population Apoptotic (%): 14% and 11%
  Population Healthy Nuclei (%): 74% and 91%
  Population Hoechst High Intensity Objects (%): 3% and 5%
  Population Membrane Permeable-Phenotype (%): 3%
  Population Mitotic Cells (%): 85% and 88%
  Population Normal (%): 96% and 94%
  Population Pyknosed Nuclei (%): 3% and 2%
  Total Cell Count: 1868 and 1334
[7]
  Population Apoptotic (%): 33% and 18%
  Population Fragmented Nuclei (%): 16% and 15%
  Population Healthy Nuclei (%): 66% and 78%
  Population Hoechst High Intensity Objects (%): 11% and 7%
  Population Membrane Permeable-Phenotype (%): 6% and 4%
  Population Mitotic Cells (%): 66% and 81%
  Population Normal (%): 88% and 92%
  Population Tubulin-Different-Phenotype (%): 24% and 11%
  Total Cell Count: 732 and 672
[8]
  Population Healthy Nuclei (%): 90% and 75%
  Population Hoechst High Intensity Objects (%): 3%
  Population Membrane Permeable-Phenotype (%): 8% and 3%
  Population Mitotic Cells (%): 71% and 92%
  Population Normal (%): 96%
  Population Pyknosed Nuclei (%): 4% and 2%
  Total Cell Count: 961 and 2290
